Measurements from ChEMBL document CHEMBL1147489, “Pi-delocalized beta-carbolinium cations as potential antimalarials” (Bioorg Med Chem Lett, 2004).

What was measured:
FM3A [1] = experiment: Relative activity against FM3A cells and Plasmodium falciparum FCR3; assay type: functional
How it was run: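 Selective toxicity calculated as EC50 in FM3A cells divided by EC50 against P. falciparum FCR-3.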

Plasmodium falciparum = experiment: In vitro antimalarial activity against Plasmodium falciparum FCR3; assay type: functional, organism-based
How it was run: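 Drug-sensitive P. falciparum FCR-3 strain tested in vitro; antimalarial potency given as EC50 (M).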

FM3A [2] = experiment: In vitro cytotoxic activity tested in mouse mammary tumor FM3A cells; assay type: functional, cell-based
How it was run: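 Growth-inhibition assay in mouse mammary tumour FM3A cells, used as a model of the host. The value reported is the EC50 for cell growth.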

FM3A [3] = experiment: In vitro growth inhibitory activity tested in mouse mammary tumor FM3A cells at 3.0E-5 M concentration

| SMILES | Selective toxicity (FM3A [1]) | EC50 (Plasmodium falciparum) [µM] | EC50 (FM3A [2]) [µM] | Percent growth (FM3A [3]) [%] |
| --- | --- | --- | --- | --- |
| C[n+]1ccc2c([nH]c3ccccc32)c1-c1ccccc1.Cc1ccc(S(=O)(=O)[O-])cc1 | >1.8 | 13 |  |  |
| COc1c[n+](C)c(C)c2[nH]c3ccccc3c12.[I-] | 81 | 0.37 | 30 |  |
| CC1=NCCc2c1[nH]c1ccccc21 | 2.1 | 18 | 45 |  |
| Cc1c2[nH]c3ccccc3c2cc[n+]1C.Cc1ccc(S(=O)(=O)[O-])cc1 | 18 | 2 | 35 |  |
| CC1=[N+](C)CCc2c1[nH]c1ccccc21.Cc1ccc(S(=O)(=O)[O-])cc1 | >24 | 16 |  |  |
| CCOC(=O)c1c2[nH]c3ccccc3c2c(OC)c[n+]1C.Cc1ccc(S(=O)(=O)[O-])cc1 | 1.2 | 19 | 22 |  |
| C=Cc1c2[nH]c3ccccc3c2c(OC)c[n+]1CC.Cc1ccc(S(=O)(=O)[O-])cc1 | 77 | 0.13 | 10 |  |
| COc1cnc(C)c2[nH]c3ccccc3c12 | 0.82 | 22 | 18 |  |
| COc1ccc2c(c1)[nH]c1c(C)[n+](C)ccc12.Cc1ccc(S(=O)(=O)[O-])cc1 | 17 | 1.1 | 19 |  |
| COc1ccc2c3cc[n+](CCO)c(C)c3n(C)c2c1.[Br-] | >65 | 1.1 |  |  |
| COc1ccc2c3ccnc(C)c3n(C)c2c1 | 1 | 31 | 32 |  |
| C=Cc1c2[nH]c3ccccc3c2c(OC)c[n+]1C.Cc1ccc(S(=O)(=O)[O-])cc1 | 7.6 | 1.1 | 8.4 |  |
| Cc1c2nc3ccccc3c-2ccn1C | 6 | 4.8 | 29 |  |
| COc1ccc2c3cc[n+](C)c(C)c3n(C)c2c1.Cc1ccc(S(=O)(=O)[O-])cc1 | 48 | 0.46 | 22 |  |
| CCc1c2[nH]c3ccccc3c2c(OC)c[n+]1C.[I-] | >32 | 0.95 |  | 63 |
| C=Cc1ncc(OC)c2c1[nH]c1ccccc12 | 0.76 | 5 | 3.8 |  |
| COc1ccc2c(c1)[nH]c1c(C)nccc12 [HARMINE] | 0.82 | 22 | 18 |  |
| C=C[C@H]1CN2CC[C@H]1C[C@H]2[C@H](O)c1ccnc2ccc(OC)cc12 [QUININE] | 910 |  |  |  |
